Activity calls are given as the source filed them. No cut-off for these calls is given here.
Tests used:
Salmonella typhimurium [1] = experiment: Antimutagenic activity against Salmonella typhimurium TA1535 assessed as inhibition of NaN3-induced mutation at 500 ug/plate preincubated for 30 mins followed by top agar addition and measured after 48 hrs in presence of liver S9 fraction by Ames test relative to control; assay type: organism-based; settings: salmonella enterica subsp. enterica serovar typhimurium, s9, 48 h
Mus musculus [2] = experiment: Anticonvulsant activity in CF-1 mouse model of maximal electroshock-induced seizure assessed as suppression of tonic hind limb extension at 30 mg/kg, ip measured at 4 hrs post dose; assay type: functional, organism-based
Procedure, shortened: (§1)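 Mice dosed i.p. and given maximal electroshock at 50 mA. Read-out is protection, reported as number protected / number tested at 0.25, 0.5, 1 and 4 h after dosing.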

Mus musculus [3] = experiment: Anticonvulsant activity in CF-1 mouse model of subcutaneous pentylenetetrazole-induced seizure assessed as reduction in convulsions at 30 mg/kg, ip measured at 0.5 hrs post dose; assay type: functional, organism-based
Procedure, shortened: (§2)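 Mice dosed i.p., then given pentylenetetrazole 85 mg/kg in 0.9% NaCl s.c. into the posterior midline of the neck. Seizures watched for at least 30 min. Scored as protected / tested at 0.5 and 4 h.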

Mus musculus [4] = experiment: Anticonvulsant activity in CF-1 mouse model of maximal electroshock-induced seizure assessed as suppression of tonic hind limb extension at 100 mg/kg, ip measured at 1 hr post dose; assay type: functional, organism-based; procedure, shortened: as §1
[5] = Neurotoxicity in Sprague-Dawley rat at 100 mg/kg, ip measured after 1 hr by rotarod test; assay type: toxicity, organism-based; settings: in vivo
Procedure, shortened: (§3)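 Rat neurotoxicity after i.p. or p.o. dosing was scored as animals impaired / animals tested at each time point. For p.o. dosing, TD50 was obtained by probit analysis.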

Salmonella typhimurium [6] = experiment: Antimutagenic activity against Salmonella typhimurium TA1535 assessed as inhibition of NaN3-induced mutation at 250 ug/plate preincubated for 30 mins followed by top agar addition and measured after 48 hrs in presence of liver S9 fraction by Ames test relative to control; assay type: organism-based; settings: salmonella enterica subsp. enterica serovar typhimurium, s9, 48 h
Mus musculus [7] = experiment: Anticonvulsant activity in CF-1 mouse model of subcutaneous pentylenetetrazole-induced seizure assessed as reduction in convulsions at 100 mg/kg, ip measured at 0.5 hrs post dose; assay type: functional, organism-based; procedure, shortened: as §2
Mus musculus [8] = experiment: Anticonvulsant activity in CF-1 mouse model of maximal electroshock-induced seizure assessed as suppression of tonic hind limb extension at 300 mg/kg, ip measured at 0.5 hrs post dose; assay type: functional, organism-based; procedure, shortened: as §1
Rattus norvegicus [9] = experiment: Anticonvulsant activity in Sprague-Dawley rat model of maximal electroshock-induced seizure assessed as suppression of tonic hind limb extension at 30 mg/kg, po measured at 2 hrs post dose; assay type: functional, organism-based
Procedure, shortened: (§4)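 Rats given 30 mg/kg p.o. and tested by maximal electroshock at 150 mA. Scored as number protected / number tested (4 per group) at 0.25, 0.5, 1, 2 and 4 h after dosing.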

[10] = Neurotoxicity in CF-1 mouse at 100 mg/kg, ip measured after 0.5 hrs by rotarod test; assay type: toxicity, organism-based; settings: in vivo
Procedure, shortened: (§5)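 Mice dosed i.p. were placed on a 1 in. knurled rod turning at 6 rpm. Toxicity was scored as failure to keep balance for at least 1 min, i.e. falling off three or more times. Results are reported as animals showing toxicity / animals tested at each time point.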

Mus musculus [11] = experiment: Anticonvulsant activity in CF-1 mouse model of subcutaneous pentylenetetrazole-induced seizure assessed as reduction in convulsions at 100 mg/kg, ip measured at 4 hrs post dose; assay type: functional, organism-based; procedure, shortened: as §2
Salmonella typhimurium [12] = experiment: Antimutagenic activity against Salmonella typhimurium TA100 assessed as inhibition of NaN3-induced mutation at 250 ug/plate preincubated for 30 mins followed by top agar addition and measured after 48 hrs in presence of liver S9 fraction by Ames test relative to control; assay type: organism-based; settings: salmonella enterica subsp. enterica serovar typhimurium, s9, 48 h
[13] = Neurotoxicity in Sprague-Dawley rat at 30 mg/kg, po measured after 4 hrs by rotarod test; assay type: toxicity, organism-based; settings: in vivo; procedure, shortened: as §3
[14] = Neurotoxicity in CF-1 mouse at 300 mg/kg, ip measured after 4 hrs by rotarod test; assay type: toxicity, organism-based; settings: in vivo; procedure, shortened: as §5
[15] = Neurotoxicity in Sprague-Dawley rat at 100 mg/kg, ip measured after 0.5 hrs by rotarod test; assay type: toxicity, organism-based; settings: in vivo; procedure, shortened: as §3
Mus musculus [16] = experiment: Anticonvulsant activity in CF-1 mouse model of subcutaneous pentylenetetrazole-induced seizure assessed as reduction in convulsions at 30 mg/kg, ip measured at 4 hrs post dose; assay type: functional, organism-based; procedure, shortened: as §2
Salmonella typhimurium [17] = experiment: Antimutagenic activity against Salmonella typhimurium TA100 assessed as inhibition of NaN3-induced mutation at 500 ug/plate preincubated for 30 mins followed by top agar addition and measured after 48 hrs in presence of liver S9 fraction by Ames test relative to control; assay type: organism-based; settings: salmonella enterica subsp. enterica serovar typhimurium, s9, 48 h
[18] = Intrinsic clearance in rat liver microsomes at 20 uM preincubated for 15 mins followed by NADPH generating system addition and measured after 5 to 60 mins by LC-MS/MS analysis; assay type: ADME, Microsome; settings: read-out: CLH
Procedure, shortened: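 Test compound at 20 µM preincubated 15 min with male rat liver microsomes (0.4 mg ml⁻¹) in 100 mM potassium phosphate, pH 7.4. Started with NADP⁺ (3.4 mM), glucose 6-phosphate (7.7 mM) and G6PDH (0.6 U ml⁻¹). Run 5–60 min at 37 °C in duplicate, stopped with cold perchloric acid plus internal standard, supernatant analysed by LC-MS/MS. Half-life and Cl_int derived by literature methods.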

Mus musculus [19] = experiment: Anticonvulsant activity in CF-1 mouse model of subcutaneous pentylenetetrazole-induced seizure assessed as reduction in convulsions at 300 mg/kg, ip measured at 4 hrs post dose; assay type: functional, organism-based; procedure, shortened: as §2
[20] = Neurotoxicity in CF-1 mouse at 100 mg/kg, ip measured after 4 hrs by rotarod test; assay type: toxicity, organism-based; settings: in vivo; procedure, shortened: as §5
[21] = Neurotoxicity in Sprague-Dawley rat at 30 mg/kg, po measured after 1 hr by rotarod test; assay type: toxicity, organism-based; settings: in vivo; procedure, shortened: as §3
Rattus norvegicus [22] = experiment: Anticonvulsant activity in Sprague-Dawley rat model of maximal electroshock-induced seizure assessed as suppression of tonic hind limb extension at 30 mg/kg, po measured at 0.5 hrs post dose; assay type: functional, organism-based; procedure, shortened: as §4
Salmonella typhimurium [23] = experiment: Antimutagenic activity against Salmonella typhimurium TA1535 assessed as inhibition of NaN3-induced mutation at 50 ug/plate preincubated for 30 mins followed by top agar addition and measured after 48 hrs in presence of liver S9 fraction by Ames test relative to control; assay type: organism-based; settings: salmonella enterica subsp. enterica serovar typhimurium, s9, 48 h
Mus musculus [24] = experiment: Anticonvulsant activity in CF-1 mouse model of maximal electroshock-induced seizure assessed as suppression of tonic hind limb extension at 30 mg/kg, ip measured at 0.5 hrs post dose; assay type: functional, organism-based; procedure, shortened: as §1
Salmonella typhimurium [25] = experiment: Antimutagenic activity against Salmonella typhimurium TA100 assessed as inhibition of NaN3-induced mutation at 100 ug/plate preincubated for 30 mins followed by top agar addition and measured after 48 hrs in presence of liver S9 fraction by Ames test relative to control; assay type: organism-based; settings: salmonella enterica subsp. enterica serovar typhimurium, s9, 48 h
[26] = Retention time of the compound in rat liver microsomes by LC-MS/MS analysis; assay type: ADME, Microsome
[27] = Mutagenicity in Salmonella typhimurium TA1535 assessed as mutagenicity index at 50 to 500 ug/plate preincubated for 30 mins followed by top agar addition and measured after 48 hrs in presence of liver S9 fraction by Ames test; assay type: toxicity, subcellular; settings: salmonella enterica subsp. enterica serovar typhimurium, s9, 48 h
Procedure, shortened: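 Ames plate incorporation in S. typhimurium TA100 or TA1535, with or without S9. Overnight culture, compound in DMSO (50–500 µg per plate) and buffer or S9 mix preincubated 30 min at 37 °C, then top agar on glucose minimal agar. Incubated 48 h at 37 °C, revertants counted in triplicate. Vehicle negative control; NaN3 (−S9) and 2AA (+S9) positive controls. MI = revertants with compound / negative-control revertants; MI ≥ 2 with dose-response counts as positive.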

| SMILES | inhibition (INH) (Salmonella typhimurium [1]) [%] | Activity (Mus musculus [2]) | Activity (Mus musculus [3]) | Activity (Mus musculus [4]) | Activity [5] | inhibition (INH) (Salmonella typhimurium [6]) [%] | Activity (Mus musculus [7]) | Activity (Mus musculus [8]) | Activity (Rattus norvegicus [9]) | Activity [10] | Activity (Mus musculus [11]) | inhibition (INH) (Salmonella typhimurium [12]) [%] | Activity [13] | Activity [14] | Activity [15] | Activity (Mus musculus [16]) | inhibition (INH) (Salmonella typhimurium [17]) [%] | microsomal CLint at 20 µM [18] [µL/min/mg] | Activity (Mus musculus [19]) | Activity [20] | also measured |
| --- | --- | --- | --- | --- | --- | --- | --- | --- | --- | --- | --- | --- | --- | --- | --- | --- | --- | --- | --- | --- | --- |
| Cc1cccc(C)c1OCC(=O)N[C@H](C)CO | 31 | inactive | inactive | inactive | Non-Toxic | 47 | inactive | Active | inactive | Non-Toxic | inactive | 38 | Non-Toxic | Non-Toxic | Non-Toxic | inactive | 40 | 9.5 | inactive | Non-Toxic | Activity [21]: Non-Toxic; Activity (Rattus norvegicus [22]): Active; inhibition (INH) (Salmonella typhimurium [23]): 29%; Activity (Mus musculus [24]): inactive; inhibition (INH) (Salmonella typhimurium [25]): 43%; Retention_time [26]: 4.73 min; Activity index [27]: 0.7 to 1.7 |
| CCC(O)CNC(=O)COc1c(C)cccc1C (centres undefined) | 27 | inactive | inactive | inactive | Non-Toxic | 56 | inactive | Active | inactive | Non-Toxic | inactive | 11 | Non-Toxic | Non-Toxic | Toxic | inactive | 47 | 57 | inactive | Non-Toxic | Activity [21]: Non-Toxic; Activity (Rattus norvegicus [22]): Active; inhibition (INH) (Salmonella typhimurium [23]): 42%; Activity (Mus musculus [24]): inactive; inhibition (INH) (Salmonella typhimurium [25]): 26%; Retention_time [26]: 5.15 min; Activity index [27]: 0.7 to 1.7 |
